Laboratory results as given in ChEMBL document CHEMBL1649165, “Activity profile in vitro of micafungin against Spanish clinical isolates of common and emerging species of yeasts and molds” (2009).
≈ marks a conversion by molar mass, not a printed value. *1 amine or outer side, *2 acyl side, *3 side chain or, on linkers, in order; H or OH if unused. Where a SMILES comes first, the peptide text is derived from it. Bridges are numbered along the chain shown (N, C = ends). [ ]: non-standard residue; d: D form. The star is where a group is joined. pTerphenylCO(4''-OnC5H11) = CCCCCOc1ccc(-c2ccc(-c3ccc(C(=O)*)cc3)cc2)cc1; Orn(4R-OH,5R-OH) = O=C([C@H](C[C@@H](O)[C@@H](O)N[*:3])N[*:1])[*:2]; hTyr(3S-OH,4S-OH) = N[C@H](C(=O)O)[C@H](O)[C@@H](O)c1ccc(O)cc1; Pro(3S-OH,4S-Me) = C[C@H]1CN[C@H](C(=O)O)[C@H]1O; Hyp = O=C(O)[C@@H]1C[C@@H](O)CN1

Assays:
Type in all cases: functional
Fusarium proliferatum = test: Antimicrobial activity against Fusarium proliferatum by broth microdilution method
Method in brief: (§1)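 Clinical mould isolates, tested by broth microdilution using the AFST-EUCAST reference method for filamentous fungi. For echinocandins, the endpoint was the minimum effective concentration: the lowest drug concentration giving aberrant hyphal growth, read with an inverted microscope.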

Ustilago = test: Antimicrobial activity against Ustilago spp by broth microdilution method
Torulaspora delbrueckii = test: Antimicrobial activity against Candida coliculosa by broth microdilution method
Method in brief: (§2)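 Clinical isolates from human patients, tested by broth microdilution using the AFST-EUCAST reference procedure for fermentative yeasts. The MIC was read per that reference method.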

Candida orthopsilosis = test: Antimicrobial activity against Candida orthopsilosis by broth microdilution method; details: Lodderomyces orthopsilosis; method in brief: as §2
Aspergillus sclerotiorum = test: Antimicrobial activity against Aspergillus sclerotiorum by broth microdilution method; method in brief: as §1
Hortaea werneckii = test: Antimicrobial activity against Hortaea werneckii by broth microdilution method
Geotrichum candidum = test: Antimicrobial activity against Galactomyces geotrichum by broth microdilution method
Aspergillus fumigatus = test: Antimicrobial activity against Aspergillus fumigatus by broth microdilution method; method in brief: as §1
Yarrowia lipolytica = test: Antimicrobial activity against Yarrowia lipolytica by broth microdilution method
Candida albicans = test: Antimicrobial activity against Candida albicans by broth microdilution method; method in brief: as §2
Acremonium sp. = test: Antimicrobial activity against Acremonium sp.by broth microdilution method; method in brief: as §1
Aspergillus glaucus = test: Antimicrobial activity against Aspergillus glaucus by broth microdilution method; method in brief: as §1
Lichtheimia corymbifera = test: Antimicrobial activity against Mycocladus corymbiferus by broth microdilution method
Method in brief: (§3)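 Filamentous fungus clinical isolates tested by the AFST-EUCAST reference broth microdilution method for moulds. For echinocandins, the endpoint was the minimum effective concentration: the lowest drug concentration giving aberrant hyphal growth, read with an inverted microscope.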

[1] = system: Kazachstania pintolopesii; test: Antimicrobial activity against Candida pintolopesii by broth microdilution method; details: Arxiozyma pintolopesii; method in brief: as §2
[2] = system: Cryptococcus deneoformans; test: Antimicrobial activity against Cryptococcus neoformans var. neoformans by broth microdilution method
Method in brief: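 Clinical isolates of nonfermentative yeasts, tested by broth microdilution following EUCAST recommendations. The only change from that method was a minor modification to improve growth.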

Trichosporon inkin = test: Antimicrobial activity against Trichosporon inkin by broth microdilution method
Method in brief: (§4)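 Nonfermentative yeast clinical isolates (Rhodotorula, Trichosporon) tested by broth microdilution. The EUCAST yeast recommendations were followed strictly, with one minor modification to improve growth. MIC was read as the endpoint.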

Penicillium = test: Antimicrobial activity against Penicillium spp. by broth microdilution method; method in brief: as §3
Lomentospora prolificans = test: Antimicrobial activity against Scedosporium prolificans by broth microdilution method; method in brief: as §3
[3] = system: Cladophialophora bantiana; test: Antimicrobial activity against Cladophialophora bantiana by broth microdilution method; method in brief: as §1
Pichia norvegensis = test: Antimicrobial activity against Candida norvegensis by broth microdilution method; method in brief: as §2
[4] = system: Meyerozyma guilliermondii; test: Antimicrobial activity against Candida guilliermondii by broth microdilution method; method in brief: as §2
Trichosporon domesticum = test: Antimicrobial activity against Trichosporon mycotoxinivorans by broth microdilution method; details: Apiotrichum domesticum
Method in brief: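 Spanish human clinical isolates were tested as nonfermentative yeasts by broth microdilution. The method strictly followed the EUCAST recommendations, with a minor modification to improve growth, and the read-out was the MIC.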

Saccharomyces cerevisiae = test: Antimicrobial activity against Saccharomyces cerevisiae by broth microdilution method
Nakaseomyces glabratus = test: Antimicrobial activity against Candida glabrata by broth microdilution method; method in brief: as §2
Rhizopus arrhizus = test: Antimicrobial activity against Rhizopus oryzae by broth microdilution method; method in brief: as §3
[Candida] zeylanoides = Antimicrobial activity against Candida zeylanoides by broth microdilution method; details: Dujonia zeylanoides; method in brief: as §2
[Candida] inconspicua = Antimicrobial activity against Candida inconspicua by broth microdilution method; details: Pichia inconspicua; method in brief: as §2
Exophiala jeanselmei = test: Antimicrobial activity against Exophiala jeanselmei by broth microdilution method
Kluyveromyces marxianus = test: Antimicrobial activity against Candida kefyr by broth microdilution method; method in brief: as §2
Trichosporon jirovecii = test: Antimicrobial activity against Trichosporon jirovecii by broth microdilution method; details: Cutaneotrichosporon jirovecii; method in brief: as §4
Wickerhamomyces anomalus = test: Antimicrobial activity against Candida pelliculosa by broth microdilution method; details: Hansenula anomala; method in brief: as §2
Candida metapsilosis = test: Antimicrobial activity against Candida metapsilosis by broth microdilution method; details: Lodderomyces metapsilosis; method in brief: as §2
Trichoderma = test: Antimicrobial activity against Trichoderma spp. by broth microdilution method; method in brief: as §3
Aspergillus sydowii = test: Antimicrobial activity against Aspergillus sydowii by broth microdilution method; method in brief: as §1
Aspergillus ochraceus = test: Antimicrobial activity against Aspergillus ochraceus by broth microdilution method; method in brief: as §1
Scytalidium hyalinum = test: Antimicrobial activity against Scytalidium hyalinum by broth microdilution method; details: Neoscytalidium hyalinum; method in brief: as §3
[5] = Antimicrobial activity against Hormographiella aspergillata by broth microdilution method; details: Coprinopsis cinerea; method in brief: as §3
Phialemonium curvatum = test: Antimicrobial activity against Phialemonium curvatum by broth microdilution method; details: Thyridium curvatum; method in brief: as §3
Candida tropicalis = test: Antimicrobial activity against Candida tropicalis by broth microdilution method; method in brief: as §2

CCCCCOc1ccc(-c2ccc(-c3ccc(C(=O)N[C@H]4C[C@@H](O)[C@@H](O)NC(=O)[C@@H]5[C@@H](O)[C@@H](C)CN5C(=O)[C@H]([C@@H](C)O)NC(=O)[C@H]([C@H](O)[C@@H](O)c5ccc(O)cc5)NC(=O)[C@@H]5C[C@@H](O)CN5C(=O)[C@H]([C@@H](C)O)NC4=O)cc3)cc2)cc1 [ANIDULAFUNGIN] ({pTerphenylCO(4''-OnC5H11)}-[Orn(4R-OH,5R-OH)]T[Hyp][hTyr(3S-OH,4S-OH)]T[Pro(3S-OH,4S-Me)]; lactam 1-C)
MIC50 (Fusarium proliferatum): > 16 mg/L | MIC90 (Fusarium proliferatum): > 16 mg/L | MIC50 (Ustilago): > 16 mg/L | MIC90 (Ustilago): > 16 mg/L | MIC50 (Torulaspora delbrueckii): 0.06 mg/L (≈ 0.0526 µM) | MIC90 (Torulaspora delbrueckii): 0.25 mg/L (≈ 0.219 µM) | MIC50 (Candida orthopsilosis): 0.06 mg/L (≈ 0.0526 µM) | MIC90 (Candida orthopsilosis): 0.25 mg/L (≈ 0.219 µM) | MIC50 (Aspergillus sclerotiorum): 0.06 mg/L (≈ 0.0526 µM) | MIC90 (Aspergillus sclerotiorum): 0.25 mg/L (≈ 0.219 µM) | MIC50 (Hortaea werneckii): 0.03 mg/L (≈ 0.0263 µM) | MIC90 (Hortaea werneckii): 0.06 mg/L (≈ 0.0526 µM) | MIC50 (Geotrichum candidum): > 16 mg/L | MIC90 (Geotrichum candidum): > 16 mg/L | MIC50 (Aspergillus fumigatus): 0.03 mg/L (≈ 0.0263 µM) | MIC90 (Aspergillus fumigatus): 0.03 mg/L (≈ 0.0263 µM) | MIC50 (Yarrowia lipolytica): 0.06 mg/L (≈ 0.0526 µM) | MIC90 (Yarrowia lipolytica): 0.12 mg/L (≈ 0.105 µM) | MIC50 (Candida albicans): 0.03 mg/L (≈ 0.0263 µM) | MIC90 (Candida albicans): 0.03 mg/L (≈ 0.0263 µM) | MIC50 (Acremonium sp.): 0.03 mg/L (≈ 0.0263 µM) | MIC90 (Acremonium sp.): 0.03 mg/L (≈ 0.0263 µM) | MIC50 (Aspergillus glaucus): 0.06 mg/L (≈ 0.0526 µM) | MIC90 (Aspergillus glaucus): 0.25 mg/L (≈ 0.219 µM) | MIC50 (Lichtheimia corymbifera): > 16 mg/L | MIC90 (Lichtheimia corymbifera): > 16 mg/L | MIC50 [1]: 0.06 mg/L (≈ 0.0526 µM) | MIC90 [1]: 0.25 mg/L (≈ 0.219 µM) | MIC50 [2]: > 16 mg/L | MIC90 [2]: > 16 mg/L | MIC50 (Trichosporon inkin): > 16 mg/L | MIC90 (Trichosporon inkin): > 16 mg/L | MIC50 (Penicillium): 0.03 mg/L (≈ 0.0263 µM) | MIC90 (Penicillium): 0.03 mg/L (≈ 0.0263 µM) | MIC50 (Lomentospora prolificans): 4 mg/L (≈ 3.51 µM) | MIC90 (Lomentospora prolificans): > 16 mg/L | MIC50 [3]: 0.03 mg/L (≈ 0.0263 µM) | MIC90 [3]: 0.06 mg/L (≈ 0.0526 µM) | MIC50 (Pichia norvegensis): 0.06 mg/L (≈ 0.0526 µM) | MIC90 (Pichia norvegensis): 0.25 mg/L (≈ 0.219 µM) | MIC50 [4]: 1 mg/L (≈ 0.877 µM) | MIC90 [4]: 8 mg/L (≈ 7.02 µM) | MIC50 (Trichosporon domesticum): > 16 mg/L | MIC90 (Trichosporon domesticum): > 16 mg/L | MIC50 (Saccharomyces cerevisiae): 0.12 mg/L (≈ 0.105 µM) | MIC90 (Saccharomyces cerevisiae): 0.25 mg/L (≈ 0.219 µM) | MIC50 (Nakaseomyces glabratus): 0.03 mg/L (≈ 0.0263 µM) | MIC90 (Nakaseomyces glabratus): 0.03 mg/L (≈ 0.0263 µM) | MIC50 (Rhizopus arrhizus): > 16 mg/L | MIC90 (Rhizopus arrhizus): > 16 mg/L | MIC50 ([Candida] zeylanoides): 0.06 mg/L (≈ 0.0526 µM) | MIC90 ([Candida] zeylanoides): 0.25 mg/L (≈ 0.219 µM) | MIC50 ([Candida] inconspicua): 0.06 mg/L (≈ 0.0526 µM) | MIC90 ([Candida] inconspicua): 0.25 mg/L (≈ 0.219 µM) | MIC50 (Exophiala jeanselmei): 0.03 mg/L (≈ 0.0263 µM) | MIC90 (Exophiala jeanselmei): 0.06 mg/L (≈ 0.0526 µM) | MIC50 (Kluyveromyces marxianus): 0.03 mg/L (≈ 0.0263 µM) | MIC90 (Kluyveromyces marxianus): 0.03 mg/L (≈ 0.0263 µM) | MIC50 (Trichosporon jirovecii): > 16 mg/L | MIC90 (Trichosporon jirovecii): > 16 mg/L | MIC50 (Wickerhamomyces anomalus): 0.06 mg/L (≈ 0.0526 µM) | MIC90 (Wickerhamomyces anomalus): 0.25 mg/L (≈ 0.219 µM) | MIC50 (Candida metapsilosis): 0.06 mg/L (≈ 0.0526 µM) | MIC90 (Candida metapsilosis): 0.25 mg/L (≈ 0.219 µM) | MIC50 (Trichoderma): > 16 mg/L | MIC90 (Trichoderma): > 16 mg/L | MIC50 (Aspergillus sydowii): 0.03 mg/L (≈ 0.0263 µM) | MIC90 (Aspergillus sydowii): 0.03 mg/L (≈ 0.0263 µM) | MIC50 (Aspergillus ochraceus): 0.06 mg/L (≈ 0.0526 µM) | MIC90 (Aspergillus ochraceus): 0.25 mg/L (≈ 0.219 µM) | MIC50 (Scytalidium hyalinum): 0.03 mg/L (≈ 0.0263 µM) | MIC90 (Scytalidium hyalinum): 0.06 mg/L (≈ 0.0526 µM) | MIC50 [5]: > 16 mg/L | MIC90 [5]: > 16 mg/L | MIC50 (Phialemonium curvatum): > 16 mg/L | MIC90 (Phialemonium curvatum): > 16 mg/L | MIC50 (Candida tropicalis): 0.03 mg/L (≈ 0.0263 µM) | MIC90 (Candida tropicalis): 0.03 mg/L (≈ 0.0263 µM)
